Compound activity: PubChem BioAssay, several laboratories
rCAG binder: binders of r(CAG) RNA repeats, primary screen, biochemical, fluorescence. r(CAG) RNA repeat, TO-PRO-1 dye displacement fluorescence. inhibition, % at 3 µM. 1.3% of 370,000 active;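 active = inhibition above the plate cutoff, the mean of all test compounds on that plate plus 3 SD, cut at about 35% in these data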;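 note: 0% = DMSO alone and 100% = 100 µM mitoxantrone as full dye displacement; higher means more dye released from RNA so lower well fluorescence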
LEDGF integ inh: blockers of LEDGF/p75-dependent integrase strand transfer – biochemical, TR-FRET, high throughput, primary screen. AID 743269, 2014. TR-FRET IN-LEDGF/p75 DNA integration, Eu/Cy5. HIV-1 integrase (with human LEDGF/p75). 0.64% of 370,000 active. inhibition, % at 3.7 µM;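 active = inhibition above the screen-wide mean plus 3 SD, cut at about 13% in these data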;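 note: signal is the Cy5 over europium emission ratio at 671 and 618 nm; 0% = plate median of compound wells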
UHRF1 binding: UHRF1 methylated DNA binding inhibitors, primary screen, counter-screen for MBD2 inhibitor project, biochemical, TR-FRET, human UHRF1, single concentration | AID 687016, 2013 | E3 ubiquitin-protein ligase UHRF1 (Homo sapiens), Q96T88 | UHRF1 binding to methylated oligo | 0.75% of 370,000 active | inhibition, % at 4.4 µM; in the data active = inhibition above about 21%;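 note: UHRF1 SRA domain binding a hemimethylated CpG hairpin DNA probe; 0% = median of test compound wells and 100% = reference inhibitor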
CSN inh: inhibitors of CSN-mediated cullin deneddylation, primary screen, biochemical, fluorescence polarization, uHTS; COP9 signalosome complex subunit 5 (Homo sapiens), Q92905; Purified CSN, SCF-Nedd8-OG deneddylation; inhibition, % at 12.5 µM; 0.38% of 360,000 active; AID 651999, 2013;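 active = pattern-corrected inhibition above about 35%, with an unprinted fluorescence ratio check between 0.5 and 1.5, limit read from the data, passing the limit was not always enough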;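 note: 0% = enzyme with substrate and 100% = substrate without enzyme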
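Assay system: purified human Csn5 enzyme expressed in HEK293T cells; Input: 0.24 nM Csn5 enzyme, final concentration; Reagent: 10 nM SCFSkp2-Nedd8OG; Compound dosing: 12.5 µM single point; Times: reaction 90 min, room temperature; Technique: fluorescence polarization readout.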
MBD2 DNA inh: inhibitors of MBD2 binding to methylated DNA, primary screen, biochemical, TR-FRET, DNA-binding domain, human; Methyl-CpG-binding domain protein 2 (Homo sapiens), Q9UBB5; MBD2 binding to methylated oligonucleotide; inhibition, % at 4.4 µM; 0.31% of 370,000 active; AID 686964, 2013; in the data active = inhibition above about 13%
Target sequence (Q9UBB5 whole entry, looked up, the tested form may be a part): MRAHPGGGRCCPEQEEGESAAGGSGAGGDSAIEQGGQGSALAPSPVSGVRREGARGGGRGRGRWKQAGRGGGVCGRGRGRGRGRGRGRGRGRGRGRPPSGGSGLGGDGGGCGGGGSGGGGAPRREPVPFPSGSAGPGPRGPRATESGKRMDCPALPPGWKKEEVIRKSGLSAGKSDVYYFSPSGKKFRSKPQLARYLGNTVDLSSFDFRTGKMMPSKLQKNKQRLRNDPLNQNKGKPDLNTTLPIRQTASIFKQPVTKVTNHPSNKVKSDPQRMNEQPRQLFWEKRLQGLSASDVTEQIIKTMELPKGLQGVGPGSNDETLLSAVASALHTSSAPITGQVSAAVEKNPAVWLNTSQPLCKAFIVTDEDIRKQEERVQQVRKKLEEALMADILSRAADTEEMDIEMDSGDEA
ATG4B inhibitor: ATG4B protease inhibitors, primary screen, biochemical, fluorescence, uHTS; AID 504462, 2011; inhibition, % at 8.33 µM; 0.51% of 340,000 active; ATG4B cleavage of LC3-PLA2, NBD-HPC fluorescence, 1 h; in the data active = inhibition above about 40%
Starred values were filed as active, the others as inactive; nt = no result shown. Most compounds without a hit are left out; they make up all but 3.1% or so of the library.

SMILES | rCAG binder | LEDGF integ inh | UHRF1 binding | CSN inh | MBD2 DNA inh | ATG4B inhibitor
CC(C)(C)N1Cc2nnn(Cc3ccccc3)c2-c2ccccc2S1(=O)=O | -0.4 | -4.0 | -0.3 | nt | -1.7 | nt
CCCCC(=O)Nc1nnc(S(=O)(=O)N(CC)c2ccc(OC)cc2)s1 | 5.5 | 0.5 | 1.2 | 3.5 | -0.8 | 5.8
CC(C)(C)NC(=O)C(c1ccc(-c2ccccc2)cc1)n1c(=O)c(-c2ccco2)nc2ccccc21 (stereo unspecified) | 36.7* | 2.5 | -1.0 | 28.3 | -1.4 | nt
CC(C)CCNC(=O)C1COC(O)(C(Cc2ccccc2)NC(=O)[C@@H](NC(=O)OCc2ccccc2)C(C)C)CN1 (stereo partly specified) | nt | -4.9 | 0.0 | nt | -1.9 | nt
O=[N+]([O-])c1cccc(COc2ccc(CN3CCCCC3)cc2)c1 | 0.9 | -4.9 | 20.9* | 0.6 | 7.0 | 6.6
CC(C)(CN1CCN(Cc2ccccc2)CC1)NS(=O)(=O)c1ccccc1 | -8.0 | 1.4 | 22.3* | -1.0 | 3.9 | -5.8
CCN(C(=O)CSc1nc(C)nc2sc(C)c(C)c12)c1ccc(F)cc1 | -0.1 | -3.7 | 1.4 | -2.8 | 0.1 | 4.2
O=C1OC(c2ccccc2)Sc2ccccc21 (stereo unspecified) | 0.4 | -1.2 | 0.9 | -6.3 | -0.8 | 47.5*
Nc1cc2nsnc2cc1Br | 5.5 | 48.2* | 4.4 | 38.5* | 3.3 | 65.2*
CSc1ccc(OC2CCCCC2NS(=O)(=O)c2ccccc2)cc1 (stereo unspecified) | -1.5 | -4.4 | 98.2* | 0.1 | 1.5 | -6.5
COC(=O)C1=C(C)N(C)C(=NCc2ccccc2)NC1c1cccc(Cl)c1 (stereo unspecified) | 9.4 | -4.0 | 0.1 | nt | 1.7 | nt
Cc1ccc(NC(=S)NC(=O)CC2CC(C)(C)OC2=O)cc1 (stereo unspecified) | 3.4 | -2.9 | 62.3* | -1.2 | 3.2 | 0.4
CN(C)CCNC(=O)c1cccc2ccc(-c3ccc(-c4ccccc4)cc3)nc12 | 8.3 | -4.5 | 37.3* | -0.6 | 2.5 | -18.3
COc1ccc(NC(=O)CSc2nc3n[nH]c(C)c3c(=N)n2-c2ccc(Cl)c(C)c2)cc1OC | nt | nt | nt | 36.2* | nt | -1.9
Cc1ccc(/C=c2\sc3nc(-c4ccco4)nn3c2=O)o1 | nt | nt | nt | 43.3* | nt | 9.1
CCCCC#CC(CC)NCc1ccc(OC)cc1OC (stereo unspecified) | nt | 0.4 | 2.1 | nt | -1.6 | nt
Cc1ccc(NC(=O)OC2CCC23CCCCC3)cc1 (stereo unspecified) | 1.2 | -1.4 | 2.3 | nt | 4.3 | nt
CCOC(=O)CCC(NC(=O)CCC(=O)NC(CCC(=O)OCC)C(=O)OCC)C(=O)OCC (stereo unspecified) | -3.9 | -5.8 | 3.1 | -6.9 | 4.3 | -1.2
CCCCCNC(=O)C(c1ccc(C(F)(F)F)cc1)n1c(=O)c(-c2ccco2)nc2ccccc21 (stereo unspecified) | 29.6 | 10.5 | 21.0* | 28.5 | 7.7 | nt
CCOC(=O)CCCNC(=O)OCCCN1CCC2(CCC(c3ccccc3)CC2)C1=O (stereo unspecified) | -1.2 | -0.6 | -1.5 | nt | -1.4 | nt
CCCC(=O)c1ccc(OCc2cn(CC(=O)c3ccc(O)cc3)nn2)cc1 | 6.3 | 4.4 | 23.1* | 7.8 | 4.8 | -4.4
COc1cccc(/C=C2\N=C3CCCCCN3C2=O)c1 | 1.5 | 0.2 | -3.7 | -1.4 | -9.1 | -7.5
Cc1ccc(C2CC(c3ccc(Cl)cc3)=NNC2=O)cc1 (stereo unspecified) | -2.9 | -1.5 | -2.7 | 1.5 | -4.7 | 0.3
Cc1ccc(OCc2cc(C(=O)NCCn3cccn3)no2)cc1C | 1.0 | -0.7 | 0.8 | 3.6 | -3.1 | 21.9
c1csc(-c2nc3c4ccccc4c4ccccc4c3[nH]2)c1 | 59.8* | -0.4 | -1.4 | 5.9 | -0.4 | -11.1
SMILES | rCAG binder | LEDGF integ inh | UHRF1 binding | CSN inh | MBD2 DNA inh | ATG4B inhibitor
CC(C)N1CCc2c(sc(NC(=O)c3cc(-c4cccs4)nc4ccccc34)c2C(N)=O)C1 | nt | nt | nt | 107.3* | nt | 18.7
COC(=O)C1CN(Cc2cn(Cc3ccc(OC)cc3)nn2)CCS(=O)(=O)N1Cc1ccc(Cl)cc1 (stereo unspecified) | 1.9 | 1.8 | -0.4 | nt | -4.2 | nt
Cc1nc2sc(C(=O)NCc3nccs3)c(N)c2c(C)c1Cl | 5.8 | 1.9 | -1.0 | nt | -6.3 | nt
Cc1ccc(/C=c2/sc3nnc(-c4ccccc4Cl)n3c2=O)o1 | 20.1 | 1.2 | 6.1 | 16.0 | -0.2 | 1.4
Cc1csc(SCC(=O)Nc2cccc(S(=O)(=O)N3CCCC3)c2)n1 | 1.8 | -4.3 | -2.6 | 106.5* | 1.0 | 1.1
COC(=O)c1cc2c(c3c4cc(C)ccc4n(C(=O)c4ccccc4)c13)C(=O)N(Cc1ccccc1)C2 | 10.3 | 0.5 | -2.5 | nt | -2.5 | nt
Cc1ccc(/C=C/C(=O)N2CCc3ccccc32)o1 | 34.0 | 8.8 | 30.8* | 15.7 | 12.9 | -1.5
COc1ccc2c(c1)CO[C@H]([C@H](O)COC(C)=O)[C@H]2/C=C/c1ccccc1 | 3.2 | -2.3 | 0.9 | nt | 2.9 | nt
C=CC[C@@H]1NN2C(=O)[C@@H](CCCC)[C@@H]3c4ccccc4C=NN3[C@@H]2c2ccccc21 | -1.1 | -1.6 | -0.4 | nt | -1.3 | nt
COc1ccc(-c2nc(C#N)c(N3CCC(C(N)=O)CC3)o2)cc1 | 0.0 | 0.4 | -3.4 | 3.2 | -5.4 | -3.9
COCCNC(=O)C1CCC(=O)N(c2ccc(OC)cc2)C1c1ccc(OC)c(OC)c1 (stereo unspecified) | -0.8 | 4.7 | 22.6* | 1.9 | 7.7 | -10.2
COc1ccc(-c2sc3cc(OC)c(OC)cc3c2C#CCO)cc1 | 10.6 | 3.3 | 21.9* | 4.5 | 6.7 | -6.3
CCOC(=O)N1CCN(S(=O)(=O)c2ccc3c4c(cccc24)C(=O)N3)CC1 | 1.3 | -2.1 | -2.5 | -4.8 | -6.1 | -10.2
CC(C)(C)NC(=O)C(c1cccc2ccccc12)n1c(=O)c(-c2ccco2)nc2ccccc21 (stereo unspecified) | 43.7* | 6.9 | -7.5 | 25.3 | -5.2 | nt
Cc1ccc(NC(=O)NNC(=O)c2cc3ccccc3cc2O)cc1 | 19.9 | -19.6 | 0.2 | 5.3 | -0.9 | -0.3
O=C(C1=C(O)C(=O)N(c2ncccn2)C1c1ccc(Cl)cc1)c1ccco1 (stereo unspecified) | 6.0 | 1.0 | 1.1 | 25.5 | -1.1 | -6.3
